Measurements: ChEMBL document CHEMBL1155468, “Syntheses and evaluation of anticonvulsant profile and teratogenicity of novel amide derivatives of branched aliphatic carboxylic acids with 4-aminobenzensulfonamide” (J Med Chem, 2010)
The source made the active and inactive calls.

Experiments:
Mus musculus [1] = experiment: Anticonvulsant activity in CF1 albino mouse assessed as inhibition of subcutaneous pentylenetetrazole-induced seizures at 300 mg/kg, ip after 0.5 hrs; type: functional, organism-based; design: dose 300 mg/kg
Method in brief: (§1)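 Adult male CF no. 1 albino mice (18-25 g) dosed ip with compound suspended in 0.5% methylcellulose (0.01 mL/g). Convulsant: pentylenetetrazol dissolved in 0.9% saline as a 0.85% solution for mice, given subcutaneously.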

Mus musculus [2] = experiment: Teratogenic effect in SWV mouse assessed as resorptions at 148 mg/kg, ip administered on morning of day 8 of gestation; type: toxicity, organism-based; design: dose 148 mg/kg, route intraperitoneal; settings: in vivo
Method in brief: (§2)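 SWV inbred mice: two-month-old nulligravid females mated overnight with males and checked for vaginal plugs next morning; gestation onset taken as 10 p.m. the previous night. On gestation day 8.5 each dam got one ip injection, 0.55–2.7 mmol/kg, in 25% aqueous Cremophor EL (vehicle controls dosed alike), 10 μL/g body weight. Litters and implants tallied; resorptions and live fetuses reported as counts with percentages.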

Mus musculus [3] = experiment: Anticonvulsant activity in CF1 albino mouse assessed as inhibition of subcutaneous pentylenetetrazole-induced seizures at 300 mg/kg, ip after 4 hrs; type: functional, organism-based; design: dose 300 mg/kg; method in brief: as §1
Mus musculus [4] = experiment: Teratogenic effect in SWV mouse assessed as fetuses with neural tube deffects at 294 mg/kg, ip administered on morning of day 8 of gestation; type: toxicity, organism-based; design: dose 294 mg/kg, route intraperitoneal; settings: in vivo
Method in brief: (§3)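 Two-month-old nulligravid SWV females were mated overnight and checked for vaginal plugs the next morning; gestation onset was set at 10 p.m. the previous night. On gestation day 8.5, each dam received a single ip injection (0.55-2.7 mmol/kg range) or vehicle (25% aqueous Cremophor EL) at 10 μL/g body weight. Litters were scored for implants, resorptions, live and dead fetuses, and fetuses with neural tube defects.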

Mus musculus [5] = experiment: Neurotoxicity in CF1 albino mouse assessed as motor impairment at 100 mg/kg, ip after 4 hrs; type: toxicity, organism-based; design: dose 100 mg/kg, route intraperitoneal; settings: in vivo
Mus musculus [6] = experiment: Neurotoxicity in CF1 albino mouse assessed as motor impairment at 30 mg/kg, ip after 4 hrs; type: toxicity, organism-based; design: dose 30 mg/kg, route intraperitoneal; settings: in vivo
Mus musculus [7] = experiment: Anticonvulsant activity in CF1 albino mouse assessed as inhibition of subcutaneous pentylenetetrazole-induced seizures at 100 mg/kg, ip after 0.5 hrs; type: functional, organism-based; design: dose 100 mg/kg; method in brief: as §1
Rattus norvegicus [8] = species: Rattus norvegicus; experiment: Protective index, ratio of TD50 for rat to ED50 for maximal electroshock-induced rat seizure model
Rattus norvegicus [9] = experiment: Neurotoxicity in Sprague-Dawley rat assessed as motor impairment at 30 mg/kg, po after 0.25 to 4 hrs; settings: in vivo
Mus musculus [10] = experiment: Teratogenic effect in SWV mouse assessed as fetuses with neural tube deffects at 486 mg/kg, ip administered on morning of day 8 of gestation; type: toxicity, organism-based; design: dose 486 mg/kg, route intraperitoneal; settings: in vivo; method in brief: as §3
Mus musculus [11] = experiment: Teratogenic effect in SWV mouse assessed as live fetuses at 294 mg/kg, ip administered on morning of day 8 of gestation; type: toxicity, organism-based; design: dose 294 mg/kg, route intraperitoneal; settings: in vivo; method in brief: as §3
Mus musculus [12] = experiment: Neurotoxicity in CF1 albino mouse assessed as motor impairment at 300 mg/kg, ip after 4 hrs; type: toxicity, organism-based; design: dose 300 mg/kg, route intraperitoneal; settings: in vivo
Mus musculus [13] = experiment: Teratogenic effect in SWV mouse assessed as live fetuses at 486 mg/kg, ip administered on morning of day 8 of gestation; type: toxicity, organism-based; design: dose 486 mg/kg, route intraperitoneal; settings: in vivo; method in brief: as §2
Mus musculus [14] = experiment: Neurotoxicity in CF1 albino mouse assessed as motor impairment at 30 mg/kg, ip after 0.5 hrs; type: toxicity, organism-based; design: dose 30 mg/kg, route intraperitoneal; settings: in vivo
Mus musculus [15] = experiment: Teratogenic effect in SWV mouse assessed as live fetuses at 148 mg/kg, ip administered on morning of day 8 of gestation; type: toxicity, organism-based; design: dose 148 mg/kg, route intraperitoneal; settings: in vivo; method in brief: as §3
Mus musculus [16] = experiment: Anticonvulsant activity in CF1 albino mouse assessed as inhibition of subcutaneous pentylenetetrazole-induced seizures at 30 mg/kg, ip after 0.5 hrs; type: functional, organism-based; design: dose 30 mg/kg; method in brief: as §1
Rattus norvegicus [17] = experiment: Anticonvulsant activity in Sprague-Dawley rat assessed as inhibition of maximal electroshock-induced seizures at 30 mg/kg, po after 4 hrs
Rattus norvegicus [18] = experiment: Anticonvulsant activity in Sprague-Dawley rat assessed as inhibition of maximal electroshock-induced seizures at 30 mg/kg, po after 2 hrs
Mus musculus [19] = experiment: Teratogenic effect in SWV mouse assessed as resorptions at 486 mg/kg, ip administered on morning of day 8 of gestation; type: toxicity, organism-based; design: dose 486 mg/kg, route intraperitoneal; settings: in vivo; method in brief: as §2
Mus musculus [20] = experiment: Neurotoxicity in CF1 albino mouse assessed as motor impairment at 300 mg/kg, ip after 0.5 hrs; type: toxicity, organism-based; design: dose 300 mg/kg, route intraperitoneal; settings: in vivo
Mus musculus [21] = experiment: Anticonvulsant activity in CF1 albino mouse assessed as inhibition of subcutaneous pentylenetetrazole-induced seizures at 100 mg/kg, ip after 4 hrs; type: functional, organism-based; design: dose 100 mg/kg; method in brief: as §1
Mus musculus [22] = experiment: Anticonvulsant activity in CF1 albino mouse assessed as inhibition of maximal electroshock-induced seizures at 30 mg/kg, ip after 0.5 hrs; type: functional, organism-based; design: dose 30 mg/kg
Method in brief: (§4)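 Test compounds suspended in 0.5% methylcellulose and given ip to adult male CF no. 1 albino mice (18-25 g) at 0.01 mL/g body weight before maximal electroshock challenge.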

Mus musculus [23] = experiment: Anticonvulsant activity in CF1 albino mouse assessed as inhibition of subcutaneous pentylenetetrazole-induced seizures at 30 mg/kg, ip after 4 hrs; type: functional, organism-based; design: dose 30 mg/kg; method in brief: as §1
Rattus norvegicus [24] = experiment: Anticonvulsant activity in po dosed rat assessed as inhibition of maximal electroshock-induced seizures
Mus musculus [25] = experiment: Anticonvulsant activity in CF1 albino mouse assessed as inhibition of maximal electroshock-induced seizures at 30 mg/kg, ip after 4 hrs; type: functional, organism-based; design: dose 30 mg/kg; method in brief: as §4
Mus musculus [26] = experiment: Teratogenic effect in SWV mouse assessed as resorptions at 294 mg/kg, ip administered on morning of day 8 of gestation; type: toxicity, organism-based; design: dose 294 mg/kg, route intraperitoneal; settings: in vivo; method in brief: as §2
Mus musculus [27] = experiment: Neurotoxicity in CF1 albino mouse assessed as motor impairment at 100 mg/kg, ip after 0.5 hrs; type: toxicity, organism-based; design: dose 100 mg/kg, route intraperitoneal; settings: in vivo
Mus musculus [28] = experiment: Anticonvulsant activity in CF1 albino mouse assessed as inhibition of maximal electroshock-induced seizures at 300 mg/kg, ip after 4 hrs; type: functional, organism-based; design: dose 300 mg/kg; method in brief: as §4
Rattus norvegicus [29] = experiment: Anticonvulsant activity in Sprague-Dawley rat assessed as inhibition of maximal electroshock-induced seizures at 30 mg/kg, po after 30 mins
Mus musculus [30] = experiment: Anticonvulsant activity in CF1 albino mouse assessed as inhibition of maximal electroshock-induced seizures at 100 mg/kg, ip after 0.5 hrs; type: functional, organism-based; design: dose 100 mg/kg; method in brief: as §4
Mus musculus [31] = experiment: Anticonvulsant activity in CF1 albino mouse assessed as inhibition of maximal electroshock-induced seizures at 300 mg/kg, ip after 0.5 hrs; type: functional, organism-based; design: dose 300 mg/kg; method in brief: as §4
Rattus norvegicus [32] = experiment: Anticonvulsant activity in Sprague-Dawley rat assessed as inhibition of maximal electroshock-induced seizures at 30 mg/kg, po after 1 hr
Mus musculus [33] = experiment: Anticonvulsant activity in CF1 albino mouse assessed as inhibition of maximal electroshock-induced seizures at 100 mg/kg, ip after 4 hrs; type: functional, organism-based; design: dose 100 mg/kg; method in brief: as §4
Rattus norvegicus [34] = experiment: Anticonvulsant activity in Sprague-Dawley rat assessed as inhibition of maximal electroshock-induced seizures at 30 mg/kg, po after 15 mins
Mus musculus [35] = experiment: Teratogenic effect in SWV mouse assessed as fetuses with neural tube deffects at 148 mg/kg, ip administered on morning of day 8 of gestation; type: toxicity, organism-based; design: dose 148 mg/kg, route intraperitoneal; settings: in vivo; method in brief: as §3

CC(C)(C)CC(=O)Nc1ccc(S(N)(=O)=O)cc1
8.4%: Activity (Mus musculus [26])
91.4%: Activity (Mus musculus [15])
15%: Activity (Mus musculus [10])
active: Activity (Rattus norvegicus [17]) | Activity (Rattus norvegicus [18]) | Activity (Mus musculus [28])
91.6%: Activity (Mus musculus [11])
inactive: Activity (Mus musculus [1]) | Activity (Mus musculus [3]) | Activity (Mus musculus [7]) | Activity (Mus musculus [16]) | Activity (Mus musculus [21]) | Activity (Mus musculus [22]) | Activity (Mus musculus [23]) | Activity (Mus musculus [25])
8.9%: Activity (Mus musculus [19])
Non-toxic: Activity (Mus musculus [5]) | Activity (Mus musculus [6]) | Activity (Rattus norvegicus [9]) | Activity (Mus musculus [12]) | Activity (Mus musculus [14]) | Activity (Mus musculus [20]) | Activity (Mus musculus [27])
8.6%: Activity (Mus musculus [2])
91.1%: Activity (Mus musculus [13])
>53.2: Ratio TD50/ED50 (Rattus norvegicus [8])
9.4 mg/kg: ED50 (Rattus norvegicus [24])
3.7%: Activity (Mus musculus [4])

CCCC(C(=O)Nc1ccc(S(N)(=O)=O)cc1)C(C)(C)C (stereo not drawn)
Non-toxic: Activity (Mus musculus [5]) | Activity (Mus musculus [6]) | Activity (Rattus norvegicus [9]) | Activity (Mus musculus [12]) | Activity (Mus musculus [14]) | Activity (Mus musculus [20]) | Activity (Mus musculus [27])
inactive: Activity (Mus musculus [1]) | Activity (Rattus norvegicus [29]) | Activity (Mus musculus [3]) | Activity (Mus musculus [7]) | Activity (Mus musculus [30]) | Activity (Mus musculus [31]) | Activity (Rattus norvegicus [32]) | Activity (Mus musculus [16]) | Activity (Rattus norvegicus [17]) | Activity (Rattus norvegicus [18]) | Activity (Mus musculus [21]) | Activity (Mus musculus [22]) | Activity (Mus musculus [23]) | Activity (Mus musculus [25]) | Activity (Mus musculus [28]) | Activity (Mus musculus [33])

CCC(C)C(C(=O)Nc1ccc(S(N)(=O)=O)cc1)C(C)C (stereo not drawn)
Non-toxic: Activity (Mus musculus [5]) | Activity (Mus musculus [6]) | Activity (Rattus norvegicus [9]) | Activity (Mus musculus [12]) | Activity (Mus musculus [14]) | Activity (Mus musculus [20]) | Activity (Mus musculus [27])
inactive: Activity (Mus musculus [1]) | Activity (Rattus norvegicus [29]) | Activity (Mus musculus [3]) | Activity (Rattus norvegicus [34]) | Activity (Mus musculus [7]) | Activity (Mus musculus [30]) | Activity (Mus musculus [31]) | Activity (Mus musculus [16]) | Activity (Rattus norvegicus [17]) | Activity (Rattus norvegicus [18]) | Activity (Mus musculus [21]) | Activity (Mus musculus [22]) | Activity (Mus musculus [23]) | Activity (Mus musculus [25]) | Activity (Mus musculus [28]) | Activity (Mus musculus [33])

CCC(C)CC(=O)Nc1ccc(S(N)(=O)=O)cc1 (stereo not drawn)
1.1%: Activity (Mus musculus [35])
32.5%: Activity (Mus musculus [26])
9.9%: Activity (Mus musculus [4])
32%: Activity (Mus musculus [13])
10.6%: Activity (Mus musculus [2])
active: Activity (Rattus norvegicus [29]) | Activity (Rattus norvegicus [32]) | Activity (Rattus norvegicus [17]) | Activity (Rattus norvegicus [18])
16.4 mg/kg: ED50 (Rattus norvegicus [24])
>30.4: Ratio TD50/ED50 (Rattus norvegicus [8])
Non-toxic: Activity (Mus musculus [5]) | Activity (Mus musculus [6]) | Activity (Rattus norvegicus [9]) | Activity (Mus musculus [12]) | Activity (Mus musculus [14]) | Activity (Mus musculus [20]) | Activity (Mus musculus [27])
inactive: Activity (Mus musculus [1]) | Activity (Mus musculus [3]) | Activity (Mus musculus [7]) | Activity (Mus musculus [30]) | Activity (Mus musculus [31]) | Activity (Mus musculus [16]) | Activity (Mus musculus [21]) | Activity (Mus musculus [22]) | Activity (Mus musculus [23]) | Activity (Mus musculus [25]) | Activity (Mus musculus [28]) | Activity (Mus musculus [33])
89.4%: Activity (Mus musculus [15])
9.4%: Activity (Mus musculus [10])
67.5%: Activity (Mus musculus [11])
68%: Activity (Mus musculus [19])
